Reference: ChEMBL document CHEMBL1132597, “Corticotropin-releasing hormone receptor antagonists: framework design and synthesis guided by ligand conformational studies” (J Med Chem, 1999)

Molecular target: T1, Corticotropin-releasing factor receptor 1 (Rattus norvegicus, UniProt P35353)
T1 sequence (P35353 whole entry): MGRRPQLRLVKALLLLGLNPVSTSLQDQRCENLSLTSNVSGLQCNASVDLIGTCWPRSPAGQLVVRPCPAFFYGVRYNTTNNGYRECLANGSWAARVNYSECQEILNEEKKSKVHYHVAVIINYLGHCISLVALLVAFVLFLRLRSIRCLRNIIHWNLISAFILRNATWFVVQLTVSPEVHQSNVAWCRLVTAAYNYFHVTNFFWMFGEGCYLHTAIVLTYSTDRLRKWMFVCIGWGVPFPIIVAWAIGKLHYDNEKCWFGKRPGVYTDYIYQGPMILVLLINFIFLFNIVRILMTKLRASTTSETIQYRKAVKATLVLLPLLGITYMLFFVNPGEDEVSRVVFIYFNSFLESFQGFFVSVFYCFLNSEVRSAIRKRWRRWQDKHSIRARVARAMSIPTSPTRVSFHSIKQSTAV
Assay: Binding affinity was determined against corticotropin releasing factor receptor 1
Details: not given
In short: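 Rat CRH1 receptor-binding assay run in pH 7.2 buffer; affinity reported as Ki.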

Ki	Structure (SMILES)
Not reliable	CCN(c1nc(C)cc(Cl)n1)c1ccc(C(C)C)cc1I

Same assay, conditions: read-out: Ki

Structure (SMILES)	Ki [nM]
Cc1cc(Cl)nc2c1c(C#N)cn2-c1ccc(C(C)C)cc1Br	446
Cc1cc(-c2ccccc2)nc2c1c(C#N)cn2-c1ccc(C(C)C)cc1Br	> 100000
Cc1cc(N2CCOCC2)c2ccn(-c3ccc(C(C)C)cc3Br)c2n1	28
Cc1cc(C)c2c(C(=O)O)cn(-c3ccc(C(C)C)cc3Br)c2n1	> 10000
Cc1cc(C)c2c(C(N)=O)cn(-c3ccc(C(C)C)cc3Br)c2n1	> 10000
Cc1ccnc2c1c(C#N)cn2-c1ccc(C(C)C)cc1Br	> 10000
Cc1ccc2ccn(-c3ccc(C(C)C)cc3Br)c2n1	222
Cc1cc(-c2ccccc2)c2ccn(-c3ccc(C(C)C)cc3Br)c2n1	36
Cc1ccc2c(C#N)cn(-c3ccc(C(C)C)cc3Br)c2n1	1280
Cc1cc(N2CCOCC2)c2c(C#N)cn(-c3ccc(C(C)C)cc3Br)c2n1	112
Cc1cc(=O)[nH]c2c1c(C#N)cn2-c1ccc(C(C)C)cc1Br	> 10000
Cc1cc(Cl)nc2c1ccn2-c1ccc(C(C)C)cc1Br	79
CCN(c1cc(C)nc(C)n1)c1ccc(C(C)C)cc1Br	> 1000
Cc1cc(-c2ccccc2)c2c(C#N)cn(-c3ccc(C(C)C)cc3Br)c2n1	34
Cc1ccnc2c1ccn2-c1ccc(C(C)C)cc1Br	> 10000
Cc1ccc2c(C#N)cn(-c3ccc(C(C)C)cc3Br)c2[n+]1[O-]	> 10000
Cc1cc(-c2ccccc2)nc2c1ccn2-c1ccc(C(C)C)cc1Br	> 10000
Cc1cc(C)nc(Nc2ccc(C(C)C)cc2Br)n1	> 10000

Continued, values first:

Ki [nM]	Structure (SMILES)
43	CCN(c1nc(C)nc(N2CCOCC2)n1)c1c(Br)cc(OC)cc1OC
29	COc1cc(Br)c(-n2cc(C#N)c3c(C)cc(C)nc32)c(OC)c1
47	Cc1cc(C)c2ccn(-c3ccc(C(C)C)cc3Br)c2n1
22	CCN(c1nc(C)cc(N2CCOCC2)n1)c1ccc(C(C)C)cc1Br
5	CCN(c1nc(C)cc(C)n1)c1c(Br)cc(OC)cc1OC
1	COc1cc(Br)c(-n2ccc3c(C)cc(C)nc32)c(OC)c1
363	Cc1cc(C)c2c(C#N)cn(-c3ccc(C(C)C)cc3Br)c2n1
67	Cc1cc(Cl)c2ccn(-c3ccc(C(C)C)cc3Br)c2n1
48	Cc1cc(C)nc(N(C)c2ccc(C(C)C)cc2I)n1
722	Cc1cc(Cl)c2c(C#N)cn(-c3ccc(C(C)C)cc3Br)c2n1
